{"data": "Experimental data from different studies", "PCNA": "Proliferating cell nuclear antigen (PCNA, Homo sapiens, UniProt P12004)", "ADRB2": "Beta-2 adrenergic receptor (ADRB2, Homo sapiens, UniProt P07550)", "Ntsr1": "Neurotensin receptor type 1 (Ntsr1, Rattus norvegicus, UniProt P20789)", "F10 trypsin-like site": "Coagulation factor X, trypsin-like site (F10, Homo sapiens, UniProt P00742)", "MMP2": "72 kDa type IV collagenase (MMP2, Homo sapiens, UniProt P08253)", "note": "Compare with care: the assays were run in different laboratories."}
{"SMILES": "CC[C@H](C)[C@H](NC(=O)[C@H](CCCNC(=N)N)NC(=O)[C@H](CO)NC(=O)[C@H](CC(=O)O)NC(=O)[C@H](CCCCN)NC(=O)[C@H](CCCCN)NC(=O)CNC(=O)[C@H](Cc1c[nH]cn1)NC(=O)[C@@H](N)CCC(N)=O)C(=O)N[C@H](C(=O)N[C@@H](CC(=O)O)C(=O)N[C@@H](Cc1c[nH]cn1)C(=O)N[C@@H](Cc1ccccc1)C(=O)N[C@@H](CCSC)C(=O)N[C@@H](CCCNC(=N)N)C(=O)N[C@@H](CC(C)C)C(=O)N1CCC[C@H]1C(=O)N[C@@H](CCCCN)C(=O)N[C@@H](C)C(=O)O)[C@@H](C)O", "target": "PCNA", "test": "binding, ITC", "setting": "pH 7.4", "endpoint": "Kd", "value": "6.67 µM"}
{"SMILES": "COc1cc(N)c(Cl)cc1C(=O)NC1CN2CCC1CC2 (stereo not shown)", "target": "ADRB2", "test": "ligand displacement, radioligand", "setting": "cell membranes", "endpoint": "IC50", "value": "244 µM"}
{"SMILES": "NCC(O)c1cc(O)c(O)cc1F (stereo not shown)", "target": "ADRB2", "test": "ligand displacement, radioligand", "setting": "cell membranes", "endpoint": "Ki", "value": "1160 µM"}
{"SMILES": "O=C1C2(Cl)C3(Cl)C4(Cl)C(Cl)(Cl)C5(Cl)C3(Cl)C1(Cl)C5(Cl)C24Cl (stereo not shown)", "target": "Histone-lysine N-methyltransferase SETD7 (SETD7, Homo sapiens, UniProt Q8WTS6)", "test": "enzyme activity, inhibitor", "endpoint": "IC50", "value": "> 333 µM"}
{"SMILES": "NCC(O)c1ccc(O)c(O)c1F (stereo not shown)", "target": "ADRB2", "test": "ligand displacement, radioligand", "setting": "cell membranes", "endpoint": "Ki", "value": "16 µM"}
{"SMILES": "COc1ccccc1-c1cc(C(=O)NC2(C(=O)O)CCCCC2)nn1-c1ccc(F)cc1", "target": "Ntsr1", "test": "calcium signal, antagonist, fluorescence", "endpoint": "Kb", "value": "> 10 µM"}
{"SMILES": "CC(C)(C)[C@H](NC(=O)[C@H](CCCNC(=N)N)NC(=O)Cc1ccc(CNC(=N)N)cc1)C(=O)N[C@@H](CCONC(=N)N)C(=O)NCc1ccc(C(=N)N)cc1", "target": "F10 trypsin-like site", "test": "enzyme activity, inhibitor", "setting": "pH 8", "endpoint": "Ki", "value": "15 µM"}
{"SMILES": "CC(C)C[C@H](NC(=O)[C@H](Cc1ccccc1)NC(=O)c1cnccn1)B(O)O", "target": "Coagulation factor X (F10, Homo sapiens, UniProt P00742)", "test": "enzyme activity, inhibitor", "endpoint": "IC50", "value": "> 33 µM"}
{"SMILES": "CC(C)(C)[C@H](NC(=O)[C@H](CCONC(=N)N)NC(=O)Cc1ccc(CN)cc1)C(=O)N[C@@H](CCONC(=N)N)C(=O)NCc1ccc(C(=N)N)cc1", "target": "F10 trypsin-like site", "test": "enzyme activity, inhibitor", "setting": "pH 8", "endpoint": "Ki", "value": "47 µM"}
{"SMILES": "CCCCNNC(=O)c1ccc(Br)cc1", "target": "Histone deacetylase 7 (HDAC7, Homo sapiens, UniProt Q8WUI4)", "test": "enzyme activity, inhibitor, fluorescence", "endpoint": "IC50", "value": "> 100 µM"}
{"SMILES": "CC(=O)N[C@@H](C)C(=O)N1CCC[C@H]1C(=O)N[C@@H](CC(C)C)C(=O)N[C@H](C(=O)N[C@@H](CCCNC(=N)N)C(=O)NCC(=O)N[C@@H](CO)C(=O)N[C@@H](CS)C(=O)N[C@@H](CCCNC(=N)N)C(=O)N[C@@H](CCCCN)C(=O)N[C@@H](CCCNC(=N)N)C(=O)N[C@@H](CC(N)=O)C(=O)N[C@@H](CCCNC(=N)N)C(=O)N[C@@H](CO)C(=O)N1CCC[C@H]1C(=O)N[C@@H](CCC(=O)O)C(=O)N[C@@H](CCCNC(=N)N)C(N)=O)[C@@H](C)O", "target": "WD repeat-containing protein 5 (WDR5, Homo sapiens, UniProt P61964)", "test": "binding, ITC", "setting": "pH 7", "endpoint": "Kd", "value": "14.6 µM"}
{"SMILES": "CC#CCOc1ccc(S(=O)(=O)CC2CS2)cc1 (racemic)", "target": "MMP2", "test": "enzyme activity, inhibitor, fluorescence", "endpoint": "IC50", "value": "26 µM"}
{"SMILES": "CC[C@H](C)[C@H](NC(=O)[C@H](CCCCN)NC(=O)[C@H](CO)NC(=O)[C@H](CC(=O)O)NC(=O)[C@H](CCCCN)NC(=O)[C@H](CCCCN)NC(=O)CNC(=O)[C@H](Cc1c[nH]cn1)NC(=O)[C@@H](N)CCC(N)=O)C(=O)N[C@H](C(=O)N[C@@H](CC(=O)O)C(=O)N[C@@H](Cc1c[nH]cn1)C(=O)N[C@@H](Cc1ccccc1)C(=O)N[C@@H](CCSC)C(=O)N[C@@H](C)C(=O)N[C@@H](CC(C)C)C(=O)N1CCC[C@H]1C(=O)N[C@@H](CCCCN)C(=O)N[C@@H](C)C(=O)O)[C@@H](C)O", "target": "PCNA", "test": "binding, ITC", "setting": "pH 7.4", "endpoint": "Kd", "value": "4.27 µM"}
{"SMILES": "C[C@H](N)Cn1ncc2ccc3c(c21)CCCO3", "target": "ADRB2", "test": "cell-free assay, radioligand", "endpoint": "Ki", "value": "0.48 µM"}
{"SMILES": "CC[C@H](C)[C@H](NC(=O)[C@H](C)NC(=O)[C@H](CO)NC(=O)[C@H](CC(=O)O)NC(=O)[C@H](CCCCN)NC(=O)[C@H](CCCCN)NC(=O)CNC(=O)[C@H](Cc1c[nH]cn1)NC(=O)[C@@H](N)CCC(N)=O)C(=O)N[C@H](C(=O)N[C@@H](CC(=O)O)C(=O)N[C@@H](Cc1c[nH]cn1)C(=O)N[C@@H](Cc1ccccc1)C(=O)N[C@@H](CCSC)C(=O)N[C@@H](CCCNC(=N)N)C(=O)N[C@@H](CC(C)C)C(=O)N1CCC[C@H]1C(=O)N[C@@H](CCCCN)C(=O)N[C@@H](C)C(=O)O)[C@@H](C)O", "target": "PCNA", "test": "binding, ITC", "setting": "pH 7.4", "endpoint": "Kd", "value": "24.9 µM"}
{"SMILES": "O=C(N[C@H]1COC(=O)[C@@H](NC(=O)c2cccc(O)c2[O-])COC(=O)[C@@H](NC(=O)c2cccc(O)c2[O-])COC1=O)c1cccc(O)c1[O-].[Fe+3]", "target": "Neutrophil gelatinase-associated lipocalin (LCN2, Homo sapiens, UniProt P80188, C107S)", "test": "binding, fluorescence", "setting": "pH 5.5", "endpoint": "Kd", "value": "0.00015 µM"}
{"SMILES": "c1ccc2c(c1)ccc1ccc3ccccc3c12", "target": "Cytochrome P450 1B1 (CYP1B1, Homo sapiens, UniProt Q16678)", "test": "binding, absorbance", "setting": "pH 7.4", "endpoint": "Kd", "value": "2.5 µM"}
{"SMILES": "CC[C@H](C)[C@H](NC(=O)[C@H](CCCCN)NC(=O)[C@H](CO)NC(=O)[C@H](CC(=O)O)NC(=O)[C@H](CCCCN)NC(=O)[C@H](CCCCN)NC(=O)CNC(=O)[C@H](Cc1c[nH]cn1)NC(=O)[C@@H](N)CCC(N)=O)C(=O)N[C@H](C(=O)N[C@@H](CC(=O)O)C(=O)N[C@@H](Cc1c[nH]cn1)C(=O)N[C@@H](C)C(=O)N[C@@H](CCSC)C(=O)N[C@@H](CCCNC(=N)N)C(=O)N[C@@H](CC(C)C)C(=O)N1CCC[C@H]1C(=O)N[C@@H](CCCCN)C(=O)N[C@@H](C)C(=O)O)[C@@H](C)O", "target": "PCNA", "test": "binding, ITC", "setting": "pH 7.4", "endpoint": "Kd", "value": "41.3 µM"}
{"SMILES": "CC(C)C[C@H](NC(=O)[C@H](CCC(N)=O)NC(=O)[C@H](CC(C)C)NC(=O)[C@H](CO)NC(=O)[C@H](CO)NC(=O)[C@@H]1CCCN1C(=O)[C@H](Cc1c[nH]c2ccccc12)NC(=O)[C@H](CCC(N)=O)NC(=O)[C@H](Cc1c[nH]c2ccccc12)NC(=O)[C@H](Cc1c[nH]c2ccccc12)NC(=O)[C@@H](N)Cc1c[nH]cn1)C(=O)N[C@@H](CCCNC(=N)N)C(=O)NCC(=O)NCC(=O)NCC(=O)N[C@@H](CO)C(=O)O", "target": "MMP2", "test": "enzyme activity, inhibitor, fluorescence", "endpoint": "IC50", "value": "0.078 µM"}
{"SMILES": "CC[C@H](C)[C@H](NC(=O)[C@H](CCCCNC(C)=O)NC(=O)[C@H](CO)NC(=O)[C@H](CC(=O)O)NC(=O)[C@H](CCCCN)NC(=O)[C@H](CCCCN)NC(=O)CNC(=O)[C@H](Cc1c[nH]cn1)NC(=O)[C@@H](N)CCC(N)=O)C(=O)N[C@H](C(=O)N[C@@H](CC(=O)O)C(=O)N[C@@H](Cc1c[nH]cn1)C(=O)N[C@@H](Cc1ccccc1)C(=O)N[C@@H](CCSC)C(=O)N[C@@H](CCCNC(=N)N)C(=O)N[C@@H](CC(C)C)C(=O)N1CCC[C@H]1C(=O)N[C@@H](CCCCN)C(=O)N[C@@H](C)C(=O)O)[C@@H](C)O", "target": "PCNA", "test": "binding, ITC", "setting": "pH 7.4", "endpoint": "Kd", "value": "6.14 µM"}
{"SMILES": "COc1cccc2c1C(=O)c1c(O)c3c(c(O)c1C2=O)C[C@@](O)(C(=O)CO)C[C@@H]3O[C@H]1C[C@H](N)[C@H](O)[C@H](C)O1", "target": "Ileal sodium/bile acid cotransporter (SLC10A2, Homo sapiens, UniProt Q12908)", "test": "transporter uptake, inhibitor", "endpoint": "Ki", "value": "101 µM"}
{"SMILES": "CCOC(=O)C(CC)(CCCSCCOCCOCCOCCOCCNC(=O)OC(C)(C)C)NC(=O)c1ccc(C2CC2)c(Cc2ccc(F)cc2)n1 (stereo not shown)", "target": "Cannabinoid receptor 2 (CNR2, Homo sapiens, UniProt P34972)", "test": "cAMP, agonist", "endpoint": "EC50", "value": "0.013 µM"}
{"SMILES": "CCc1c(C(=O)N[C@H](C(=O)O)C2CCCCC2)nn(-c2ccnc3cc(Cl)ccc23)c1-c1c(OC)cccc1OC", "target": "Ntsr1", "test": "calcium signal, antagonist, fluorescence", "endpoint": "Kb", "value": "> 10 µM"}
{"SMILES": "CC[C@H](C)[C@H](NC(=O)[C@H](CCCCN)NC(=O)[C@H](CO)NC(=O)[C@H](CC(=O)O)NC(=O)[C@H](CCCCN)NC(=O)[C@H](CCCCN)NC(=O)CNC(=O)[C@H](Cc1c[nH]cn1)NC(=O)[C@@H](N)CCC(N)=O)C(=O)N[C@@H](C)C(=O)N[C@@H](CC(=O)O)C(=O)N[C@@H](Cc1c[nH]cn1)C(=O)N[C@@H](Cc1ccccc1)C(=O)N[C@@H](CCSC)C(=O)N[C@@H](CCCNC(=N)N)C(=O)N[C@@H](CC(C)C)C(=O)N1CCC[C@H]1C(=O)N[C@@H](CCCCN)C(=O)N[C@@H](C)C(=O)O", "target": "PCNA", "test": "binding, ITC", "setting": "pH 7.4", "endpoint": "Kd", "value": "55.5 µM"}
{"SMILES": "CC(C)(C)[C@H](NC(=O)[C@H](CCONC(=N)N)NC(=O)Cc1ccc(CNC(=N)N)cc1)C(=O)N[C@@H](CCCCN)C(=O)NCc1ccc(C(=N)N)cc1", "target": "F10 trypsin-like site", "test": "enzyme activity, inhibitor", "setting": "pH 8", "endpoint": "Ki", "value": "26 µM"}
